The test system of one assay is SNU-638. The experiment in a line: Cytotoxicity against human SNU638 cells by MTT assay. In kind it is functional, cell-based. In outline:
(§1)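 MTT viability assay on T47D (breast ductal carcinoma) and SNU638 (gastric cancer) human cell lines. IC50 reported as mean ± SD of three separate experiments, each run in triplicate.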

For the next assay, the system named is T47D. The experiment in a line: Cytotoxicity against human T47D cells by MTT assay. In kind it is functional, cell-based. In outline: as §1
Another assay concerns the target Procathepsin L (Homo sapiens, UniProt P07711). The experiment in a line: Inhibition of cathepsin L (unknown origin) using Z-FR-AMC as substrate after 30 mins by fluorescence assay. In outline:
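Calbiochem cathepsin L (4 nM) was reductively pre-activated for 30 min at 37 °C in 0.1 M NaOAc-HCl, 1 mM EDTA, 0.1% β-mercaptoethanol, pH 5.5. Reaction started with compound plus 20 μM Z-FR-AMC and ran 30 min at room temperature. Fluorescence read at 360 nm excitation / 450 nm emission. IC50 is the mean ± SD of triplicate runs.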

The next assay deals with Cathepsin B (Homo sapiens, UniProt P07858). The experiment in a line: Inhibition of cathepsin B (unknown origin) using RR-AMC as substrate after 30 mins by fluorescence assay.
The target in assay [1] is DNA topoisomerase 2-alpha (Homo sapiens) (UniProt P11388). Nature of the assay: Inhibition of human topoisomerase 2 at 20 uM relative to control. The method, boiled down: (§2)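 Supercoiled DNA relaxation assay with human topoisomerase I or II (Topogen). Compounds were tested at final 100 and 20 μM. Percent inhibition was derived from the inhibition ratio by image analysis and expressed as the mean of triplicate experiments.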

Assay [2] shares this target. The experiment in a line: Inhibition of human topoisomerase 2 at 100 uM relative to control. In outline:
as §2

Assay [3] has as its target T1, DNA topoisomerase 1 (Homo sapiens) (UniProt P11387).
T1 sequence (whole entry): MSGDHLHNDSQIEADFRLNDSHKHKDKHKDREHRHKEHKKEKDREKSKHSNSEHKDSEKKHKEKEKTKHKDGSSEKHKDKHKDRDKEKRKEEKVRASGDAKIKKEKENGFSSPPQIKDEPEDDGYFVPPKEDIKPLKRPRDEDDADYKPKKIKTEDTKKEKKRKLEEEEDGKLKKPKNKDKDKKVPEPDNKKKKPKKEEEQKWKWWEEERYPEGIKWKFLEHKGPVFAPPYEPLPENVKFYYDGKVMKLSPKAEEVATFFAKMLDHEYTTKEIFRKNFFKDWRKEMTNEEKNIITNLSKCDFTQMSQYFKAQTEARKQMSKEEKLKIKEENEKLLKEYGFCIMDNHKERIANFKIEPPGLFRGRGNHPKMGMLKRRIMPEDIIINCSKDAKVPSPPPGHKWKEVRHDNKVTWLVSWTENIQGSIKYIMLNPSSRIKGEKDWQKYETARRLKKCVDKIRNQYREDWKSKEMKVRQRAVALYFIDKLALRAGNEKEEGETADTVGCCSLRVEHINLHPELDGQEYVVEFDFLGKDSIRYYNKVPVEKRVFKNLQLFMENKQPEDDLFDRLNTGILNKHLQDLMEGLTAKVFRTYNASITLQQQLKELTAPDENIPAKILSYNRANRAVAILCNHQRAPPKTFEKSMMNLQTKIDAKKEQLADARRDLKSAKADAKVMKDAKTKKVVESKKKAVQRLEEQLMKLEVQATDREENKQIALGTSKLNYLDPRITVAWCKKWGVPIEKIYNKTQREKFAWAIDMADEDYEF
The experiment in a line: Inhibition of human topoisomerase 1 at 20 uM relative to control. The method, boiled down:
as §2

In assay [4] the target is T1, DNA topoisomerase 1 (Homo sapiens). The experiment in a line: Inhibition of human topoisomerase 1 at 100 uM relative to control. In outline:
as §2

Sequence of DNA topoisomerase 2-alpha (Homo sapiens) (P11388 whole entry): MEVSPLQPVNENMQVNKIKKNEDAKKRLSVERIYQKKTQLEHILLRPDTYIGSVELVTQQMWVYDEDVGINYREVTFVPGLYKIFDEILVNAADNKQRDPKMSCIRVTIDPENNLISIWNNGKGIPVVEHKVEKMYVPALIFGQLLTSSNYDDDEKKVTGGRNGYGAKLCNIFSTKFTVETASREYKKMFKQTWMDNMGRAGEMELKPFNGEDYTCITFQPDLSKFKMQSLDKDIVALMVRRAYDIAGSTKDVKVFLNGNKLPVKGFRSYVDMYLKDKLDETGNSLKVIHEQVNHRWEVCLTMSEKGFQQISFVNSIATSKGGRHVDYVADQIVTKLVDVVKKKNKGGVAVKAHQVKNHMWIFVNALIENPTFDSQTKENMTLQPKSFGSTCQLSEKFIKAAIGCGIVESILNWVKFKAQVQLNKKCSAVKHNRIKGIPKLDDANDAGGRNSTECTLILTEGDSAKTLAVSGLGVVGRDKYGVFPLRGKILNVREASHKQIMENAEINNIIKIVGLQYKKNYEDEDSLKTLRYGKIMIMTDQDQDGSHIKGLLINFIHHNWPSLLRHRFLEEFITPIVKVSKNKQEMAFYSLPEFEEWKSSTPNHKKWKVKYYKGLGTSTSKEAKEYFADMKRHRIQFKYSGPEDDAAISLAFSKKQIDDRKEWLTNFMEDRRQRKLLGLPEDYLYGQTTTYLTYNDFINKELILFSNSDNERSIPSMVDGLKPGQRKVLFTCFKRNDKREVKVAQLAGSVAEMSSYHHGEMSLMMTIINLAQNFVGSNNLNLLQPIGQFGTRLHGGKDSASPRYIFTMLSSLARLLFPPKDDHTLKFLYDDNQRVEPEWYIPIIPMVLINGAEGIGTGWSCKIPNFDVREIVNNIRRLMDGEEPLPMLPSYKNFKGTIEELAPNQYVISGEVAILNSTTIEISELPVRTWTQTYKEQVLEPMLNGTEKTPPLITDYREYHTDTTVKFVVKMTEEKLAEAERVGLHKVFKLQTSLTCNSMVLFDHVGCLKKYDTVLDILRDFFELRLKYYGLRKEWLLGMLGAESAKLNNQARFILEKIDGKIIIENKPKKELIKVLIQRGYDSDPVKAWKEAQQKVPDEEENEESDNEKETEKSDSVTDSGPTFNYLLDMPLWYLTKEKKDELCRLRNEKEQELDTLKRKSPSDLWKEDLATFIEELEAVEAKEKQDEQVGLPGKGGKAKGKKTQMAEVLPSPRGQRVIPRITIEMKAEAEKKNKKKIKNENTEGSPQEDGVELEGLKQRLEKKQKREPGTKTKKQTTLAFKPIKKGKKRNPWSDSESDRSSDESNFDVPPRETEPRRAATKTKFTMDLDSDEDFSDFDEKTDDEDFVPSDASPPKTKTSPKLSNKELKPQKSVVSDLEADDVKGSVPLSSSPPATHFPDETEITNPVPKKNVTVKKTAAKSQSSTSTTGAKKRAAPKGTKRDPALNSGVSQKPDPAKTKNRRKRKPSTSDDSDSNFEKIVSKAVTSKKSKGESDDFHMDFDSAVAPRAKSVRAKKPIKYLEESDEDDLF
Sequence of Procathepsin L (P07711 whole entry): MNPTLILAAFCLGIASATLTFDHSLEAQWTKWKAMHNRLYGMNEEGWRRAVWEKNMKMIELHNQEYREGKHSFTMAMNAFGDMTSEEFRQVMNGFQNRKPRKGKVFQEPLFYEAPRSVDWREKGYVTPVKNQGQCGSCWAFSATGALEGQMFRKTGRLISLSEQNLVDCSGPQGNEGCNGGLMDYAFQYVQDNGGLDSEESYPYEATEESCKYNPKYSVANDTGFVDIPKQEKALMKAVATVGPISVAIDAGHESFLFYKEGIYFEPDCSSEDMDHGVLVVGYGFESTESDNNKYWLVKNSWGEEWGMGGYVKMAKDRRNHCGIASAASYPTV

The IC50 is the midpoint of a concentration-inhibition curve. The low end stands for greater potency in that assay, the high end for weaker potency in that assay. Turning to `COc1cc([C@@H]2c3cc4c(cc3[C@@H](O[C@@H]3O[C@@H]5CO[C@@H](C)O[C@H]5[C@H](O)[C@H]3O)[C@H]3COC(=O)[C@H]23)OCO4)cc(OC)c1O` [ETOPOSIDE], the IC50 in the assay on SNU-638 amounted to 2.57 µM; in the assay with T47D, 4.98 µM.

As a reminder, the inhibition is the share of the control response that was lost under treatment. A low value points to a weak effect. In the case of `O=C(/C=C/c1ccc(N2CCCC2)cc1)c1ccc(O)cc1`, the IC50 in the assay on SNU-638 was 0.62 µM; in the assay with T47D it was 1.37 µM; on Procathepsin L, 3.15 µM; against Cathepsin B it was 1.81 µM. The inhibition in assay [1] was 19.1%; in assay [2], 96.8%; in assay [3], 60%; in assay [4], 74.7%.

As to `COc1cc(O)ccc1C(=O)/C=C/c1ccc(F)cc1`, the IC50 in the assay with SNU-638 was above 25 µM; in the assay on T47D it was above 25 µM; against Procathepsin L, 91.2 µM; against Cathepsin B, above 100 µM. For the same compound, the inhibition in assay [2] is 0%; in assay [3] it was 61.6%; in assay [4], 86.1%.

Take `COc1ccc(/C=C/C(=O)c2ccc(O)cc2O)cc1Br`: the IC50 with SNU-638 is 2.89 µM; in the assay with T47D, 1.05 µM; against Procathepsin L, 67.5 µM; at Cathepsin B, above 100 µM. For the same compound, the inhibition stood at 2.4% in assay [2], 8.2% in assay [3] and 73.2% in assay [4].

In the case of `O=C(/C=C/c1ccc(N2CCCC2)cc1)c1ccc(F)cc1`, the IC50 was above 25 µM in the assay on SNU-638, above 25 µM in the assay with T47D, 56.5 µM at Procathepsin L and 54.3 µM against Cathepsin B. For the same compound, the inhibition stood at 0% in assay [2], 73.1% in assay [3] and 90.6% in assay [4].

For `COc1ccc(/C=C/C(=O)c2ccc(F)cc2)cc1Br`, the IC50 in the assay on SNU-638 was above 25 µM; in the assay on T47D, above 25 µM; on Procathepsin L, above 100 µM; against Cathepsin B, above 100 µM. The inhibition in assay [1] is 0%; in assay [2], 48.7%; in assay [3], 20.1%; in assay [4], 76.5%.

`COc1ccc(/C=C/C(=O)c2ccc(O)cc2)cc1Br`: the IC50 on Procathepsin L is 29.8 µM; against Cathepsin B, above 100 µM. Also, the inhibition in assay [2] worked out at 1.2%; in assay [3], 6.6%; in assay [4], 24.8%.

In the case of `COc1cccc2c1C(=O)c1c(O)c3c(c(O)c1C2=O)C[C@@](O)(C(=O)CO)C[C@@H]3O[C@H]1C[C@H](N)[C@H](O)[C@H](C)O1` [DOXORUBICIN], the IC50 with SNU-638 amounted to 0.84 µM; in the assay with T47D, 2.91 µM.

Regarding `COc1cc(O)ccc1/C=C/C(=O)c1ccc(NC(C)=O)cc1`, the IC50 came to 17.4 µM with SNU-638, 12.3 µM with T47D, 39.3 µM at Procathepsin L and 46.8 µM on Cathepsin B. Further, the results for the inhibition in assay [2], in assay [3] and in assay [4] were 0%, 17.3% and 100%, respectively.

Take `COc1ccc(/C=C/C(=O)c2cccs2)cc1Br`: the IC50 was 16.6 µM with SNU-638, 21.9 µM with T47D, above 100 µM against Procathepsin L and above 100 µM against Cathepsin B. For the same compound, the results for the inhibition in assay [2], in assay [3] and in assay [4] were 5.8%, 2.1% and 74.4%, respectively.

With `O=C(/C=C/c1ccc(F)cc1)c1ccc(O)cc1`, the IC50 in the assay on SNU-638 is 5.54 µM; in the assay with T47D, 13.8 µM; on Procathepsin L, above 100 µM; against Cathepsin B, above 100 µM. Besides, the inhibition was determined as 0% in assay [2], 18% in assay [3] and 50.9% in assay [4].

Regarding `COc1ccc(/C=C/C(=O)c2ccco2)cc1Br`, the IC50 with SNU-638 is 4.29 µM; in the assay with T47D, 10.9 µM; against Procathepsin L it was above 100 µM; against Cathepsin B it was above 100 µM. In addition, the inhibition in assay [1] stood at 0%; in assay [2] it was 24.7%; in assay [3], 8.8%; in assay [4], 92%.

In the case of `COc1cc(O)ccc1/C=C/C(=O)c1ccc(N)cc1`, the IC50 at Procathepsin L was determined as 32.9 µM; on Cathepsin B it was 76.5 µM. Further, the results for the inhibition in assay [2] and in assay [4] were 0% and 0.8%, respectively.

On to `O=C(/C=C/c1ccc(N2CCCC2)cc1)c1ccc([N+](=O)[O-])cc1`, for which the 50% inhibitory concentration (IC50) with SNU-638 was above 25 µM; with T47D it was 21.3 µM; against Procathepsin L it was 9.42 µM; against Cathepsin B it was 29 µM. In addition, the inhibition turned out to be 15.3% in assay [1], 96.1% in assay [2], 77.6% in assay [3] and 91.1% in assay [4].

With `COc1cc(O)ccc1/C=C/C(=O)c1ccc(O)cc1` [ECHINATIN], the IC50 came out at 10.4 µM in the assay with SNU-638, 12.1 µM in the assay on T47D, 30.3 µM on Procathepsin L and 57.7 µM against Cathepsin B. In addition, the inhibition in assay [2] was determined as 1.6%; in assay [3] it was 2.1%; in assay [4], 88.9%.

As to `O=C(/C=C/c1ccc(N2CCCC2)cc1)c1ccc(O)cc1O`, the IC50 was found to be 5.77 µM in the assay with SNU-638, 6.99 µM in the assay with T47D, 4.72 µM on Procathepsin L and 28.7 µM against Cathepsin B. Besides, the inhibition stood at 0% in assay [2], 64.4% in assay [3] and 87.1% in assay [4].

Consider `COc1ccc(C(=O)/C=C/c2ccc(F)cc2)c(O)c1`, for which the IC50 was 18.4 µM in the assay on SNU-638, 21.9 µM with T47D, 98.7 µM on Procathepsin L and above 100 µM against Cathepsin B. Moreover, the inhibition is 0% in assay [2], 60% in assay [3] and 81.2% in assay [4].

Turning to `CC[C@@]1(O)C(=O)OCc2c1cc1n(c2=O)Cc2cc3ccccc3nc2-1` [CAMPTOTHECIN], the IC50 is 0.28 µM in the assay with SNU-638 and 0.07 µM in the assay on T47D.

`O=C(/C=C/c1ccc(F)cc1)c1ccc(O)cc1O`: the IC50 in the assay on SNU-638 was 9.43 µM; in the assay with T47D, 8.31 µM; against Procathepsin L, above 100 µM; against Cathepsin B, above 100 µM. Further, the inhibition in assay [1] turned out to be 12.6%; in assay [2] it was 42.2%; in assay [3] it was 56.7%; in assay [4], 80.2%.

Regarding `COc1cc(O)ccc1/C=C/C(=O)c1ccc(F)cc1`, the IC50 was found to be 6.3 µM with SNU-638, 8.51 µM in the assay with T47D, 73.2 µM against Procathepsin L and 95.1 µM against Cathepsin B. The inhibition in assay [2] was 0.7%; in assay [3], 9.5%; in assay [4], 95.8%.

For `COc1ccc(C(=O)/C=C/c2ccc(OC)c(Br)c2)c(O)c1`, the IC50 was 45.3 µM against Procathepsin L and above 100 µM against Cathepsin B. The inhibition in assay [2] is 1%; in assay [3] it was 3.8%; in assay [4], 5%.
